# This excerpt belongs to a sample that is enriched for hits.
# ROMK primary: human ROMK K+ channel modulation, primary screen | P48048 | Tet-inducible ROMK, thallium flux fluorescence; actives lie on both sides | B-score at 10 µM | 130,000 tested, 2% active | AID 1918;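 active means signal ratio slope over the read window, or its plate-corrected B-score, at least 3 SD from the plate mean, either direction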;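 further: B-score of the F/F0 ratio slope over 7 to 12 s after thallium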
# Target sequence (P48048 whole entry, looked up): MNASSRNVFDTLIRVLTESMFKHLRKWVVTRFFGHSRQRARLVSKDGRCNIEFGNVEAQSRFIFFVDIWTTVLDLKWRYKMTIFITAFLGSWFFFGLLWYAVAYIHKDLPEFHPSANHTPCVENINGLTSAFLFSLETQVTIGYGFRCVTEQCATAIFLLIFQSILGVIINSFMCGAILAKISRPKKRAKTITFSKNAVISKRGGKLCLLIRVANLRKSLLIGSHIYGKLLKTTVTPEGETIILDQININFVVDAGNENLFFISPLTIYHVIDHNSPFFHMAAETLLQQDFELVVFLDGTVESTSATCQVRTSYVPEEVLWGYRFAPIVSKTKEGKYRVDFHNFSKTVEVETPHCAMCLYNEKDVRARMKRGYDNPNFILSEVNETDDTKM
# Calb biofilm kill: mixture kills Candida albicans biofilm cells. C. albicans biofilm persisters + clotrimazole, fluorescence viability; primary screen in compound mixtures of four per well. inhibition, % at 7.6 µM. 120,000 tested, 0.02% active. AID 1242;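 active means inhibition above 30.3% in the primary screen of four-compound pools, then above 30% when the compound was retested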;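 further: compounds exposed to preformed 24 h biofilms for 48 h; 0% = untreated biofilm control and 100% = clotrimazole plus chlorhexidine kill blank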
#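 Incubation: 24 h biofilm formation, then 48 h compound exposure, 37 °C | Material: C. albicans biofilms | Buffer or medium: RPMI/MOPS medium, pH 7.0 | Measured by: 2-h Alamar Blue fluorescence, 535/590 nm excitation/emission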
# ROMK retest: confirmation of human ROMK potassium channel modulators. shares compounds with ROMK primary. ROMK thallium flux, fluorescence ratio; active compounds read low. normalized thallium flux (F/F0 slope) at 10 µM. 3,000 tested, 54% active. AID 1917;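 active means Flux at 10 µM at least 3 SD below or above vehicle control mean in one or both replicates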
# An asterisk follows results filed as active; ? = inconclusive; nt = no result given.
SMILES,ROMK primary,Calb biofilm kill,ROMK retest
Cc1cc(C=NCCO)c(C)n1-c1cc(Cl)ccc1Cl,nt,14,nt
COc1ccc(CC(=O)Nc2ccc(-c3ccc4nnc(C)n4n3)cc2)cc1OC,0.16,4,nt
CC(=O)C1CCN(Cc2ccccc2)CC1,-0.73,nt,nt
CCOc1ccccc1C1C(C#N)=C(N)Oc2cc(N)ccc21 (stereo unspecified),-4.2*,nt,0.053*
Cc1ccc(C(=O)Cn2nnc(-c3cccs3)n2)cc1,nt,13,nt
CCOC(=O)c1c(CSc2ccccc2)n(C)c2cc(Br)c(O)c(CN(C)C)c12,-1.9,20,nt
COc1ccc(Cl)cc1NC(=O)CN(C)CC(=O)Nc1ccccc1N1CCOCC1,5.1*,14,?
COc1ccc(OC)c(NC(=O)NNC(=O)CCCOc2ccc(Cl)cc2C)c1,0.062,3,nt
COC(=O)C1=C(C)N=C2SC(C#N)=C(N)N2C1c1ccc(OC)cc1 (stereo unspecified),0.0042,nt,nt
COc1ccc(-n2cccc2C=O)cc1,0.045,21,nt
O=C(C[n+]1cccc2ccccc21)c1ccccc1,0.43,-2,nt
CCOC(=O)CS(=O)(=O)c1ccc2ccccc2c1,-0.04,nt,nt
Nc1nn(-c2ccccc2)c(N)c1N=Nc1ccccc1,3.1*,6,0.086
CCCN1C(=O)COc2ccc(C(=O)c3ccccc3C(=O)O)cc21,-0.42,6,nt
O=C(NNC1=C(C(=O)C(F)(F)F)CCC1)c1cccc(Cl)c1,5.8*,nt,0.089
Cc1c(CCOC(=O)CC23CC4CC(CC(C)(C4)C2)C3)sc[n+]1CC(=O)c1ccccc1,-4.1*,29,0.047*
CC(CCc1ccccc1)NC(=O)c1ccco1 (stereo unspecified),0.13,5,nt
O=C(NC1CCCCCC1)C1CCCN(S(=O)(=O)c2cccs2)C1 (stereo unspecified),nt,nt,?
O=S(=O)(c1cccc(C(F)(F)F)c1)N1CCN(c2nnnn2-c2ccccc2)CC1,0.92,nt,nt
CCCc1c(C)nn(C(=O)/C(C#N)=N/Nc2ccccc2[N+](=O)[O-])c1C,1.6,3,nt
COc1cccc(-c2nn(-c3ccccc3)cc2CNC(C)Cn2cncn2)c1 (stereo unspecified),-1.3,11,nt
CC(C)CC(=O)Nc1ccccc1N1CCCC1,-6*,-1,0.073
COC(=O)Cc1[nH]c(=O)[nH]c1C(=O)OC,-0.06,7,nt
O=C(CN1CCCCC1)Nc1ccccc1NC(=O)CN1CCCCC1,-0.23,nt,nt
COc1ccc(OC)c(S(=O)(=O)Nc2ccc(CC(=O)O)cc2)c1,-0.31,nt,nt
SMILES,ROMK primary,Calb biofilm kill,ROMK retest
Cc1ccc(-n2c(SCC(=O)Nc3cccc(S(=O)(=O)NC4=NCCCCC4)c3)nc3ccccc3c2=O)cc1,nt,22,nt
O=C(O)CCCCCN1C(=O)/C(=C\c2ccncc2)SC1=S,-4.1*,17,0.049*
O=C(CN1CCCCC1)Nc1cccc(Oc2ccccc2)c1,-2.2,nt,nt
NC(=O)c1c(NC(=S)Nc2ccccc2)sc2c1CCCC2,0.074,12,nt
CCc1ccc(NC(=O)C(=O)NCC(O)c2ccccc2)cc1 (stereo unspecified),0.0069,3,nt
CCOc1ccc(NC(=O)C2CSC(c3ccncc3)=N2)cc1 (stereo unspecified),0.33,6,nt
COc1ccc(OC)c(Nc2ncnc3sc(-c4ccccc4)cc23)c1,nt,21,nt
Cc1cc(Cc2cc(C)c(N)cc2C)c(C)cc1N,0.74,-2,nt
Cc1ccccc1C(=O)NC1CCN(CC(=O)NCc2cccs2)CC1,0.23,19,nt
COc1cccc(CNC(=O)CCNS(=O)(=O)c2cccc3nsnc23)c1,-0.79,11,nt
COC(=O)/C=C1/SC(=Nc2ccc(C)cc2C)NC1=O,1.2,nt,nt
O=S(=O)(NCc1ccc2c(c1)OCO2)c1ccc2c(c1)oc1ccccc12,-0.66,nt,nt
COc1ccc(Sc2nc(-c3ccccn3)ncc2OC)cc1,-0.083,22,nt
O=C(NNC(=S)Nc1ccccc1)c1ccc(O)cc1,nt,15,nt
N#C/C(=N/Nc1ccccc1F)C(=N)N1CCOCC1,0.029,nt,nt
COc1ccc([N+](=O)[O-])cc1-n1cccc1,0.37,13,nt
O=C(COc1ccc(F)cc1)N(c1ccccn1)C1CCCCC1,0.5,-2,nt
Cc1ccc(S(=O)(=O)Nc2cc(NC(=O)CN3CCOCC3)ccc2Cl)cc1,nt,nt,0.088
COc1ccc(CNC(=O)C(C)Sc2ccc(C)cc2)cc1 (stereo unspecified),-0.58,43,nt
Cc1cccc(C)c1OCC(=O)OCC(=O)c1ccc2c(c1)NC(=O)CO2,-0.3,nt,nt
CN(CC(=O)Nc1cccc(F)c1)CC(=O)Nc1ccc(Cl)cc1[N+](=O)[O-],-0.26,5,nt
CCc1sc(NC(C)=O)nc1-c1ccccc1,-1.6,16,nt
Cc1c(N=c2scc(-c3ccccc3)n2CCO)c(=O)n(-c2ccccc2)n1C,-0.049,19,nt
Cc1c(N/N=C(\C#N)C(=O)c2ccc(Cl)cc2)c(=O)n(-c2ccccc2)n1C,-1.1,26,nt
O=C1NN(c2ccccc2)C(=O)/C1=C\c1coc2ccc(O)cc2c1=O,nt,17,nt
SMILES,ROMK primary,Calb biofilm kill,ROMK retest
CC(C)CCN1C(=O)CCC1(C)C(=O)NC1CCCCCCC1 (stereo unspecified),-0.56,nt,nt
CC(C)OC(=O)c1cc2c(ccn2C)n1CC(=O)N(Cc1ccccc1)c1ccccc1,-0.86,9,nt
Cc1cc(NC(=O)CSc2nnc(COc3ccccc3)n2Cc2ccco2)no1,-0.15,nt,nt
O=C(Nc1ccc(N2CCCC2)cc1)c1ccc2ccccc2c1,-0.24,-6,nt
CN(Cc1ccccc1)C(=O)c1ccccc1Br,-2.8*,7,0.066*
C=C1C2(C(=O)Nc3ccc(SC(F)F)cc3)CCC(C2)C1(C)C (stereo unspecified),nt,11,nt
N#C/C(=C/c1ccc(N2CCCCCC2)o1)c1cccc(F)c1,-2.9*,nt,0.057*
O=C(NCc1ccccn1)c1nn(-c2ccccc2)c(=O)c2ccccc12,0.036,-1,nt
C#CCNC(=O)C1=C[C@H](C2CC2)C[C@H](OCCCCO)O1,nt,25,nt
O=C(OC(C(=O)NCC1CCCO1)c1ccc(F)cc1)c1ccco1 (stereo unspecified),0.01,nt,nt
Cc1cccc(OCCSc2nc3c([nH]2)c(=N)ncn3Cc2ccccc2)c1,nt,11,nt
CN(Cc1ccccc1)C(=O)c1ccccc1-c1ccccc1,0.75,10,nt
COc1cc(CNCCN2CCOCC2)ccc1OCc1ccc(Cl)cc1Cl,nt,nt,0.055*
Cc1cc(C)n(-c2ccc(C(=O)OCC(=O)Nc3ccc(S(=O)(=O)N4CCCCC4)cc3)cc2)n1,2*,nt,0.078
Cc1ccc(S(=O)(=O)N2CCN(C(=O)c3ccccc3)CC2)cc1,0.65,nt,nt
Cc1cc(C)nc(SCc2nnc(SCC(=O)Nc3ccc(Cl)c(C(F)(F)F)c3)o2)n1,-3.9*,nt,0.064*
CCCC1=NN2C(=N)/C(=C\c3ccc(SCc4ccco4)o3)C(=O)N=C2S1,-3*,nt,0.053*
CCOC(=O)N1CCN(c2nc(-c3ccc(F)cc3)cs2)CC1,-2.6*,nt,?
c1ccc(C2=NN(c3ccccc3)CC2)cc1,nt,18,nt
CCOC(=O)c1ccccc1NC(=O)Cn1c(-c2nonc2N)nc2ccccc21,4.4*,nt,0.087
CCOc1ccc(OCc2ccc(C(=O)N3N=C(C(F)F)CC3(O)C(F)F)o2)cc1 (stereo unspecified),0.22,nt,nt
COc1ccc(CCC(C)Nc2ccccc2F)cc1 (stereo unspecified),0.23,12,nt

# Assay outcomes: PubChem BioAssay, several laboratories
